# This is a sample that favours compounds with a hit; in the whole collection about 3% have one here.
# SENP7 inh: inhibitors of human SENP7 protease | Q9BQF6 | recombinant SENP7, Z-RLRGG-aminoluciferin luminescence, 40 min | inhibition, % at 5 µM | actives 1.5% (n = 330,000) | AID 434973;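 active means inhibition above about 50% at the single test dose, limit read from the data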;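 further: plate controls were DMSO with enzyme for no effect and no enzyme buffer wells for full effect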
# Target sequence (Q9BQF6 706-1050 limits assumed): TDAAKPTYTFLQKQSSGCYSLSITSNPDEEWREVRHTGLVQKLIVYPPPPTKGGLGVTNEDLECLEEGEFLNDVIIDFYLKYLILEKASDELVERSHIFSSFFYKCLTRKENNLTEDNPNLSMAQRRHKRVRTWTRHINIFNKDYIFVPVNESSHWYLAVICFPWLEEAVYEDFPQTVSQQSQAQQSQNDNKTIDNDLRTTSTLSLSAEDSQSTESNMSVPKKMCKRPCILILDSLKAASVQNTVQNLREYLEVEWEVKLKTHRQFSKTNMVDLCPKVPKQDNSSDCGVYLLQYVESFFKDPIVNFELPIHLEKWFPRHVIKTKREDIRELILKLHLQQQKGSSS
# Apaf1 inhib: inhibitors of human Apaf-1 apoptosome. O14727. reconstituted apoptosome caspase-3 activity, DEVD-Rh110 fluorescence. inhibition, % at 20 µM. actives 0.71% (n = 330,000). AID 489030; active means inhibition of at least 40% at 20 µM;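 further: plate controls were DMSO wells for no effect and DEVD-CHO caspase inhibitor wells for full effect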
#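 Material: reconstituted apoptosome with Apaf-1, cytochrome c, caspase-9, procaspase-3, dATP / Buffer or medium: pH 7.5 Hepes buffer with CHAPS, BSA, DTT / Also added: cytochrome c with DEVD-Rh110 / Schedule: compound with Apaf-1, dATP, procaspase-3 30 min, then 50 min reaction, room temperature / Technique: rhodamine 110 fluorescence at Ex 480/Em 540 nm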
# SENP6 inh: blocks the human protease SENP6. AID 2599. inhibition, % at 10 µM. Recombinant SENP6 catalytic domain, aminoluciferin luminescence. actives 1.8% (n = 330,000). Q9GZR1;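 active means inhibition above about 50% at the single tested dose, limit read from the data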;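 further: plate controls were DMSO wells with enzyme for no effect and DMSO wells lacking enzyme for full effect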
# SENP8 block-1: blocks human SENP8 cleavage of Nedd8 substrate. actives 0.64% (n = 360,000). inhibition, % at 20 µM. Q96LD8. AID 602440. recombinant SENP8, Nedd8 substrate fluorescence; in the data active means inhibition mostly above about 40%, no sharp cut-off; inactive means mostly below about 27%
# UBC13 polyUb: human UBC13 polyubiquitination inhibition | UBC13 polyubiquitin chain formation, TR-FRET | P61088 | AID 485273 | actives 0.47% (n = 330,000) | inhibition, % at 20 µM; in the data active means inhibition above about 45%, passing the limit was not always enough
# Target sequence (P61088 whole entry, looked up): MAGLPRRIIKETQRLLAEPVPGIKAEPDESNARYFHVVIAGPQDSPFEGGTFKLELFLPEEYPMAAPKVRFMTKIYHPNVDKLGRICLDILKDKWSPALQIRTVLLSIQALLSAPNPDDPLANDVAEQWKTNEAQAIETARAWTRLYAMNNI
# SENP8 block-2: SENP8 protease inhibition; Q96LD8; purified SENP8, Z-RLRGG-aminoluciferin cleavage, luminescence; inhibition, % at 10 µM; actives 1.2% (n = 330,000); in the data active means inhibition above about 50%
# SENP8 conf: SENP8 (human) inhibition, single concentration confirmation. actives 15% (n = 1,400). purified SENP8, Nedd8-AMC/pro-Nedd8 cleavage fluorescence, 30 min. inhibition, % at 25 µM. shares compounds with SENP8 block-1; in the data active means inhibition mostly above about 39%, no sharp cut-off; inactive means mostly below about 34%
# Numbers without * were called inactive; . = not tested or not shown; ! = not active in a repeat.
SMILES,SENP7 inh,Apaf1 inhib,SENP6 inh,SENP8 block-1,UBC13 polyUb,SENP8 block-2,SENP8 conf
Nc1cc(OCc2ccccc2)ccc1OCc1ccccc1,.,.,.,5,.,.,.
COc1ccc(C(=O)N/C(=C\c2ccc(-c3cccc([N+](=O)[O-])c3)o2)C(=O)NCCCN2CCOCC2)cc1,.,.,.,35*,.,.,9
O=C(O)CC1c2ccccc2CCN1S(=O)(=O)c1cccs1 (centres undefined),-6,-22,-16,43*,4,-3,-9
CCCn1c(SCC(=O)Nc2cc(S(=O)(=O)N(C)C)ccc2OC)n[nH]c1=O,3,-25,-21,22,15,-1,.
Cc1nnc2n(-c3ccccc3)c(=O)c3ccccc3n12,-4,-15,3,41*,4,-1,1
CCn1c(=O)c(C(=O)NCc2ccccc2OC)c(O)c2ccccc21,5,-2,-13,-14,33,7,.
O=C1C=C(c2ccc(Cl)c(C(F)(F)F)c2)C[C@@H](c2ccc(Cl)cc2)C1,-2,36,-20,14,-6,-16,.
Nc1nc2ccc([N+](=O)[O-])cc2[nH]1,10,7,2,17,-12,3,.
CCOc1ccc(NC(=O)c2nsc(Cl)c2Cl)cc1,35,0,-33,27,-13,18,.
Cc1noc(C)c1COc1ccc(C(=O)Nc2ccccc2)cc1,-8,-4,-26,11,-5,-7,.
Cc1ccc(C(=O)N2C(=S)C(c3ccc(F)cc3)=NC23CCN(C)CC3)cc1,0,-8,-6,66*,-7,-18,58*
COc1cc(/C=C2\NC(=S)NC2=O)ccc1OCc1cccc(C(=O)O)c1,-4,8,28,-82,-4,-12,.
COc1ccccc1OCCNC(=O)c1cc(F)c(F)cc1Cl,-2,-10,6,41*,3,-2,14
C#CCNC(=O)C1=C[C@H](c2ccc3c(c2)OCO3)C[C@H](OCc2ccc(CO)cc2)O1,-9,-3,11,-97,-3,-6,.
O=C1c2ccccc2C(c2nnnn2-c2ccc3c(c2)OCCO3)N1Cc1cccnc1 (centres undefined),.,.,.,33,.,.,.
Fc1ccccc1CSc1nnc(-c2cccnc2)o1,4,-4,15,22,6,6,.
O=C(CCCn1c(=O)oc2ccccc21)N1CCc2ccccc2C1,0,23,-3,48*,-16,-7,78*
O=C(NC1CCCC1)c1ccc2c(c1)N(Cc1ccccc1)CCS2,-13,15,5,-316,38,-3,.
O=C(CSc1nc2c(sc3ccccc32)c(=O)n1CCCN1CCCC1)NCC1CCCO1 (centres undefined),-7,16,-3,-198,-20,-5,.
O=C(c1ccc(-c2ccccc2)cc1)c1ccc([N+](=O)[O-])cc1,-4,4,1,.,-13,-6,.
Cc1csc(NC(=O)Cc2coc3cc(C)c(C(C)C)cc23)n1,0,16,-17,8,13,-3,.
Cc1ccc(/C=C/C(=O)N2CCc3ccccc32)o1,-3,25,49,2,-10,38,.
Cc1csc2c(N3CCN(C(=O)c4ccc(C(C)(C)C)cc4)CC3)ncnc12,1,22,-30,40*,4,-15,20
CCOc1ccc(OCCSc2nc3ccccc3o2)cc1,1,9,-8,47*,11,3,1
O=C(O)c1cccc(-c2ccc(/C=N/Nc3ccc([N+](=O)[O-])cc3)o2)c1,9,14,6,-17,-142,-6,.
SMILES,SENP7 inh,Apaf1 inhib,SENP6 inh,SENP8 block-1,UBC13 polyUb,SENP8 block-2,SENP8 conf
CC(=O)c1cccc(NC(=O)C2CCCN2S(=O)(=O)c2cccs2)c1 (centres undefined),.,.,.,41*,.,.,17
CCc1nc2c(OCC=C(C)C)cccn2c1N(C)C(=O)c1ccc(OC)cc1,.,.,.,43*,.,.,-2
Cc1ccc(Sc2ncccc2COC(=O)Nc2ccccc2)cc1,-1,11,15,40*,8,-15,9
O=C(Cc1cc(=O)[nH][nH]1)N/N=C/C=C/c1ccccc1,4,48*!,4,44*,-2,1,34
CCOC(=O)c1ccc(NC(=O)CCN2C(=O)C3CC=CCC3C2=O)cc1 (centres undefined),1,1,-2,34*,1,2,7
COc1ccc(NC(=O)c2ccc(COc3ccccc3)o2)c(OC)c1,-13,11,-5,4,-11,-1,.
COC(=O)CCC(=O)OC1(C)C(=O)C=C2C=C3CCCN3C=C2C1=O (centres undefined),3,16,11,53*,-42,6,47*
CCOc1cc(C(c2c(C)[nH][nH]c2=O)c2c(C)[nH][nH]c2=O)ccc1OS(=O)(=O)c1ccccc1,-7,31,11,44*,-14,-7,47*
CCOC(=O)c1c(-c2cccc([N+](=O)[O-])c2)csc1NC(=O)CCCOc1ccccc1OC,.,.,.,45*,.,.,26
COc1ccc(-c2noc(N(C)CC(=O)Nc3cccc(C(F)(F)F)c3)n2)cc1,-5,12,-21,43*,9,-8,33
CCCN1C=CC(=CC=C(C#N)C#N)C=C1,-4,3,-4,50*,-158,2,9
CC(C)(C)OC(=O)N1Cc2ccccc2C[C@H]1C(=O)O,6,14,15,40*,-7,3,68*
COc1ccc(NC(=O)C(OC(=O)c2cnccn2)c2ccccc2)cc1Cl (centres undefined),5,14,-5,4,-1,5,.
CC(Oc1ccc(Br)cc1Cl)C(=O)Nc1ccncc1 (centres undefined),-1,6,4,9,1,-2,.
Cc1cccc(NC(=O)CCS(=O)(=O)c2cccc3nsnc23)c1C,6,5,-10,41*,-4,6,15
CN(C)CCC(=O)N1c2ccccc2Sc2ccc(C(F)(F)F)cc21,-4,2,16,12,3,1,.
O=C1CSC(c2c(F)cccc2Cl)N1c1cccc(F)c1 (centres undefined),3,15,4,44*,-2,10,11
Cc1ccc(O)c(CNc2ccccn2)c1,11,11,-4,16,4,-13,.
O=C1NN(c2ccc(Cl)c(Cl)c2)C(=O)/C1=C/c1cccc(OC(=O)c2cccs2)c1,-3,24,14,.,-13,18,.
COc1ccc(C2=NOC(C(=O)Nc3ccc4c(c3)OCCO4)C2)cc1OC (centres undefined),4,-1,22,10,0,6,.
CCN(CCCNC(=O)CNC(=O)c1nn(-c2ccc(OC)cc2OC)c(=O)c2ccccc12)c1cccc(C)c1,9,32,-6,-20,-3,-7,.

# Compound activity: PubChem BioAssay, Sanford-Burnham Center for Chemical Genomics
